Assay results collected from several papers.
Target: Serine/threonine-protein kinase PAK 3 (PAK3, Homo sapiens, UniProt O75914)

Compound	observed	technique	tested at	remaining binding [%]
CN(c1nccc(-c2cnn3ncccc23)n1)C1CC1	binding		1 µM	100
COc1ncc2cc3ccccc3nc2c1C#N	cell-free assay	competition with immobilised ligand	5 µM	100
CCN1CCN(Cc2ccc(C(=O)Nc3ccc(C)c(Oc4ccc5c(c4)CC(=O)N5)c3)cc2C(F)(F)F)CC1	binding	competition with immobilised ligand	1 µM	98
CC(=O)Nc1c(C(C)=O)c(=O)n(C)c2nc(-c3ccc(Cl)cc3Cl)c(-c3ccc(Cl)cc3)cc12	cell-free assay	competition with immobilised ligand	1 µM	100
Cc1cnn2ncc(-c3ccnc(N(C)C)n3)c2c1	binding		1 µM	100
O=C(Nc1ccc(Oc2ccc(F)cc2)cc1)N1CCc2ncccc2[C@H]1c1ccc(F)cc1	cell-free assay	competition with immobilised ligand	1 µM	100
CN(CCCC(F)(F)F)c1nccc(-c2cnn3ncccc23)n1	binding		1 µM	100
CS(=O)(=O)NCC[C@H](NC(=O)c1cncc2c1cnn2-c1ccc(F)cc1)c1ccnc(S(C)(=O)=O)c1	cell-free assay	competition with immobilised ligand	1 µM	100
C[C@@H]1CCN(c2nccc(-c3cnn4ncccc34)n2)C1	binding		1 µM	85
CCC(=N\O)/C(C)=C/c1ccc(F)cc1	cell-free assay	competition with immobilised ligand	1 µM	89
Cc1cnc(Nc2ccc(C(=O)N3CCC(N4CCCC4)CC3)cc2)nc1-c1cc2ccccc2s1	binding	competition with immobilised ligand	1 µM	23
O=C(Nc1c[nH]nc1C(=O)NC1CCNCC1)c1cc(F)cc(F)c1	binding	competition with immobilised ligand	1 µM	98
C[C@@H](c1ccc(-n2cnc3c(N)ncnc32)cc1)N1CCc2nn(C)c(Cc3ccccc3)c2C1=O	binding	competition with immobilised ligand	0.1 µM	71
O=C(NCCCN1CCOCC1)c1ccc(Nc2nccc(-c3cc4ccccc4s3)n2)cc1	binding	competition with immobilised ligand	1 µM	71
CNC(=O)[C@@H]1CC[C@@H](n2c(-c3ccc4cnccc4c3)nc3ccc(C(=O)NCc4cccc(C(N)=O)c4)cc32)C1	binding	competition with immobilised ligand	1 µM	95
Cc1c(NC(=O)c2cc(C(N)=O)nc3cc(F)ccc23)c(C(F)(F)F)nn1Cc1ccc(C(C)(C)C)cc1	cell-free assay	competition with immobilised ligand	1 µM	100
COc1ccnn2ncc(-c3ccnc(N(C)C)n3)c12	binding		1 µM	100
C[C@H](c1cccc(C#N)c1)n1cc(Cl)cc(C(N)=O)c1=N	cell-free assay	competition with immobilised ligand	1 µM	88
O=C(c1ccc(Nc2ncc(Cl)c(-c3ccc(Cl)s3)n2)cc1)N1CCC(N2CCCC2)CC1	binding	competition with immobilised ligand	1 µM	38
N[C@@H]1CCN(c2nccc(-c3cnn4ncccc34)n2)C1	binding		1 µM	99
COc1cnc(Nc2cccc(S(N)(=O)=O)c2)nc1N1CCN(c2ccccc2)CC1	binding	competition with immobilised ligand	1 µM	100
